Data on three molecules can be found in ChEMBL document CHEMBL2203058, “Isolation of steroidal glycosides from the Caribbean sponge Pandaros acanthifolium” (J Nat Prod, 2012).

Molecules are shown by their SMILES. The source made the active and inactive calls. The rule behind the calls is not given here.

The test system of data set [1] is U-373MG ATCC. The data set is described as follows: (§1) Antioxidant activity in human U373 cells assessed as increase of antioxidant response element-mediated phase 2 protein expression at 25 ug/ml after 24 hrs by luciferase reporter gene assay relative to control. The format is functional. The method in brief: (§2)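 U373 astrocytoma cells stably carrying firefly luciferase under ARE control, grown in DMEM with 10% FCS and antibiotics. 5 × 10^4 cells/well seeded in quadruplicate, exposed 24 h to 25, 10, 5 or 2.5 μg/mL glycoside, then luciferase read. Controls: mock-treated and DMSO 0.25% v/v. Activity expressed as fold change versus 25 μM tert-butylhydroquinone; >2-fold over TBHQ scored a hit.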
A general note: A reporter such as luciferase makes a cellular process visible.

Data set [2] is described as follows: as §1. The class given is functional, U-373MG ATCC. The method in brief: as §2
The nature of data set [3]: Antioxidant activity in human U373 cells assessed as increase of antioxidant response element-mediated phase 2 protein expression after 24 hrs by luciferase reporter gene assay relative to TBHQ. The format is functional, U-373MG ATCC. The method in brief: as §2
The subject of data set [4] is U-373MG ATCC. The data set is described as follows: Cytoprotective activity in H2O2-stimulated human U373 cells assessed as increase of SOD activity treated 24 hrs before H2O2 stimulation measured after 24 hrs. The class given is functional, cell-based. The essentials: (§3)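 U373 cells at 2 × 10^4/well in quadruplicate, pretreated 24 h with 25, 10, 5 or 2.5 μg/mL glycoside. Media replaced with fresh media containing glycoside plus 300 μM H2O2 for 24 h more. Cells PBS-washed, lysed by three freeze–thaw cycles, centrifuged; SOD (WST-1/xanthine oxidase inhibition, […], against SOD standard curve) or GPx measured by colorimetric kits.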

For data set [5], the system named is U-373MG ATCC. The data set is described as follows: Antioxidant activity in human U373 cells assessed as increase of antioxidant response element-mediated phase 2 protein expression after 24 hrs by luciferase reporter gene assay. The format is functional, cell-based. The method in brief:
as §2

Data set [6] relates to U-373MG ATCC. In words: Cytoprotective activity in human U373 cells assessed as effect of H2O2-stimulated lipid peroxidation assay at 2.5 to 25 ug/ml treated 24 hrs before H2O2 stimulation measured after 24 hrs by TBARS assay. The class given is functional, cell-based. The method in brief:
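U373 cells at 2 × 10^4/well in quadruplicate, 24 h pretreatment with 25, 10, 5 or 2.5 μg/mL glycoside, then 24 h in fresh media with glycoside and 300 μM H2O2. PBS-washed cells lysed by freeze–thaw; uncentrifuged lysate assayed for TBARS (MDA–TBA adduct, A532), calibrated with MDA 0–100 nmol/mL, reported as MDA equivalents. Mock and 0.25% DMSO controls.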

Data set [7] concerns xenobiotic response element (XRE)-mediated transcriptional activity. The data set is described as follows: Toxicity in human U373 cells assessed as effect on xenobiotic response element-mediated activity at 2.5 to 25 ug/ml after 24 hrs by luciferase reporter gene assay. The format is cell-based, U-373MG ATCC. The settings on record: read-out: FC. The essentials: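 XRE counterscreen: U373 astrocytoma cells stably carrying a luciferase cassette driven by the xenobiotic response element, grown in DMEM with 10% FCS and antibiotics. 5 × 10^4 cells/well in quadruplicate, 24 h with 25, 10, 5 or 2.5 μg/mL glycoside, then luciferase activity measured. Mock and DMSO (0.25% v/v) controls.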

Data set [8] concerns U-373MG ATCC. The data set is described as follows: Cytoprotective activity in H2O2-stimulated human U373 cells assessed as increase of glutathione peroxidase activity treated 24 hrs before H2O2 stimulation measured after 24 hrs. The class given is functional, cell-based. The method in brief:
as §3

Data set [9] is described as follows: Cytotoxicity against human U373 cells. The format is cell-based. The settings on record: u-373mg atcc. The method in brief: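 Viability measured by MTT tetrazolium reduction in parallel reporter U373 cultures under the reporter assay conditions: 24 h with 25, 10, 5 or 2.5 μg/mL glycoside, quadruplicate wells.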
For data set [10], the system named is U-373MG ATCC. In words: Cytoprotective activity in H2O2-stimulated human U373 cells assessed as increase of SOD activity at 2.5 to 25 ug/ml treated 24 hrs before H2O2 stimulation measured after 24 hrs. The format is functional, cell-based. The essentials:
as §3

The subject of data set [11] is U-373MG ATCC. In words: Cytoprotective activity in H2O2-stimulated human U373 cells assessed as increase of glutathione peroxidase activity at 2.5 to 25 ug/ml treated 24 hrs before H2O2 stimulation measured after 24 hrs. The class given is functional, cell-based. The essentials:
as §3

`CC(C)(C)c1cc(O)ccc1O`: the outcome in data set [1] was Active.

For `CC(=O)O[C@H]1[C@@H](O[C@@H]2O[C@@H](C)[C@H](O)[C@@H](O)[C@H]2O)[C@H]2[C@@H]3CC[C@H]4C[C@@H](O[C@H]5O[C@@H](CO)[C@H](O)[C@@H](O)[C@@H]5O[C@@H]5O[C@@H](C)[C@H](O)[C@@H](O)[C@H]5O)CC[C@]4(C)[C@H]3CC[C@]2(C)[C@H]1[C@H](C)CCCC(C)C` [ACANTHIFOLIOSIDE G], the “fold change (FC)” value in [2] turned out to be 2.27; in data set [3], 2. In addition, the Activity entry was “Dose-dependent effect” in data set [4], “Dose-dependent effect” in [5], “Dose-dependent effect” in data set [8] and “Non-toxic” in data set [9]. For the same molecule, the outcome in data set [6] was inactive. Also, the fold induction at 24 h in data set [7] is above 2.

Consider `CC[C@H](C(C)C)[C@@H](O)C[C@@H](C)[C@H]1[C@@H](OC(C)=O)[C@@H](O[C@@H]2O[C@@H](C)[C@H](O)[C@@H](O)[C@H]2O)[C@H]2[C@@H]3CC=C4C[C@@H](O[C@H]5O[C@@H](CO)[C@H](O)[C@@H](O)[C@@H]5O[C@@H]5O[C@@H](C)[C@H](O)[C@@H](O)[C@H]5O)CC[C@]4(C)[C@H]3CC[C@@]21C` [ACANTHIFOLIOSIDE J], for which the outcome in data set [10] and in data set [11] was Active. For the same molecule, in data set [2], the “fold change (FC)” value is reported as 1.52.
